Assay results taken from ChEMBL document CHEMBL4613315, “Design of First-in-Class Dual EZH2/HDAC Inhibitor: Biochemical Activity and Biological Evaluation in Cancer Cells” (ACS Med Chem Lett, 2020).

Columns and labels:
U-937 [1] = test: Cytotoxicity against human U937 cells assessed as reduction in cell viability at 25 uM in presence of vorinostat incubated for 72 hrs by CellTiter-Glo Luminescent cell viability assay relative to control; type: functional; settings: U-937, 72 h
Summary of the method: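 Viability after 72 h of single-agent or combined treatment with the HDAC inhibitor (0.05–0.25 μM) and the EZH2 inhibitor. EZH2 inhibitor range: U937 5–25 μM; RH4 10–50 μM. Synergy was assessed by combination index and isobologram analysis.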

[2] = target: Histone deacetylase (Homo sapiens) (UniProt Q13547+O15379+Q9UBN7+Q92769+Q9UQL6+Q8WUI4+Q9BY41+Q96DB2+P56524+Q9UKV0+Q969S8); test: Inhibition of HDAC in human U937 cells assessed as Ac-H3 level at 50 uM in presence of vorinostat incubated for 96 hrs by Western blot analysis (reference value: 1); type: cell-based; settings: U-937
Summary of the method: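 U937 leukemia cells given EZH2 inhibitor 50 μM together with HDAC inhibitor 0.5 μM; Western blot at 96 and 120 h for H3K27me3 or acetyl-H3, actin as loading control; densitometry normalized to loading control then to DMSO vehicle.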

[3] = target: T1, Histone-lysine N-methyltransferase EZH2 (Homo sapiens, UniProt Q15910); test: Inhibition of EZH2 in human U937 cells assessed as H3K27me3 level at 50 uM incubated for 96 hrs by Western blot analysis; type: cell-based; settings: U-937
[4] = target: T1, Histone-lysine N-methyltransferase EZH2; test: Inhibition of EZH2 in human U937 cells assessed as H3K27me3 level at 50 uM incubated for 120 hrs by Western blot analysis; type: cell-based; settings: U-937
[5] = target: T1, Histone-lysine N-methyltransferase EZH2; test: Inhibition of EZH2 in human RH4 cells assessed as H3K27me3 level at 50 uM incubated for 96 hrs by Western blot analysis; type: cell-based
[6] = target: T2, Protein deacetylase HDAC6 (Homo sapiens) (UniProt Q9UBN7); test: Inhibition of HDAC6 in human RH4 cells assessed as acetylated alpha-tubulin level at 50 uM in presence of vorinostat incubated for 96 hrs by Western blot analysis (reference value: 1); type: cell-based
T2 sequence (whole entry): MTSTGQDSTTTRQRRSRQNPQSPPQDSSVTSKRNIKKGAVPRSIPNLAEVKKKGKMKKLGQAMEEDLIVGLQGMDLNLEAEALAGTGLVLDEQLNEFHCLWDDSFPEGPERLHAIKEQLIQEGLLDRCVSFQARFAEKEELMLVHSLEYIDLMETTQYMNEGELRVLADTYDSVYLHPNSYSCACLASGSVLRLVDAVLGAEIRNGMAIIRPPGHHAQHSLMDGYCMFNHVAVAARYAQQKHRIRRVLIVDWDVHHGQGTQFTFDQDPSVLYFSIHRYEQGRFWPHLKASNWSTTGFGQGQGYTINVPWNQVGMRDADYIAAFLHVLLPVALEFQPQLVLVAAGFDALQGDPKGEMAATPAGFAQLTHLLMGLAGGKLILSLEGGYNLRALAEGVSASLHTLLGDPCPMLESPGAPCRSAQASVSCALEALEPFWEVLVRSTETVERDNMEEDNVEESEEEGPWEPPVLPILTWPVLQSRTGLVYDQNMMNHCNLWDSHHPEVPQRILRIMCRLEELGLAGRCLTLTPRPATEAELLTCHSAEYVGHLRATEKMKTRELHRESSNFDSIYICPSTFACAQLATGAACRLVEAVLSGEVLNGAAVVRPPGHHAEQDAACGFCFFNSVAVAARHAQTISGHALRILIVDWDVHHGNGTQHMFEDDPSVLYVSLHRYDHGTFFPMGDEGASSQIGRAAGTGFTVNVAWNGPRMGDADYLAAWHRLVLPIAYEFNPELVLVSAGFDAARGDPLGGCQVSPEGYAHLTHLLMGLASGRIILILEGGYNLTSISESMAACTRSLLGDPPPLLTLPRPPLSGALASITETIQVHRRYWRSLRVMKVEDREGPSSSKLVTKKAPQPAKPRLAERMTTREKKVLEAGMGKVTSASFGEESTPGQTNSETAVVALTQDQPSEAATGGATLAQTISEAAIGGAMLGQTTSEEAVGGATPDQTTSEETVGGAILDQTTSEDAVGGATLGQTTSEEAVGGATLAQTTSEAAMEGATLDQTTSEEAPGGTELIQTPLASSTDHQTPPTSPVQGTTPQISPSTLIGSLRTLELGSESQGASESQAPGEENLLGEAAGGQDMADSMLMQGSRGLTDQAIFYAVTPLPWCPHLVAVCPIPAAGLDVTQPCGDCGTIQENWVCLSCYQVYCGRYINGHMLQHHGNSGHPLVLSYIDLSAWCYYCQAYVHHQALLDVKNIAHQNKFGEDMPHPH
Summary of the method: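 RH4 cells co-treated with EZH2 inhibitor at 50 μM plus HDAC inhibitor at 0.15 μM; Western blot after 72 or 96 h for H3K27me3 or acetyl-tubulin, vinculin loading control; densitometry normalized to loading control then DMSO vehicle.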

Histone deacetylase 2 = Histone deacetylase 2 (Homo sapiens, UniProt Q92769)
Histone deacetylase 4 = Histone deacetylase 4 (Homo sapiens, UniProt P56524); test: Inhibition of human recombinant HDAC4 using AMC-K(TFA)GL as substrate by fluorescence based assay
U-937 [7] = test: Cytotoxicity against human U937 cells assessed as reduction in cell viability at 10 uM incubated for 96 hrs by CellTiter-Glo Luminescent cell viability assay relative to control; type: functional; settings: U-937, 96 h
Summary of the method: (§1)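 Viability of U937 (5–25 μM) and RH4 (5–35 μM) cells after 48, 72 and 96 h of treatment at increasing concentrations.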

U-937 [8] = test: Cytotoxicity against human U937 cells assessed as reduction in cell viability at 25 uM incubated for 96 hrs by CellTiter-Glo Luminescent cell viability assay relative to control; type: functional; settings: U-937, 96 h; summary of the method: as §1
[9] = Cytotoxicity against human RH4 cells assessed as reduction in cell viability incubated for 72 hrs by CellTiter-Glo Luminescent cell viability assay; type: functional, cell-based; settings: Rh4, 72 h
Summary of the method: (§2)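 Antiproliferative IC50 after 72 h of treatment. Values are means of three independent experiments, each measured in triplicate, ± SD.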

THP-1 = test: Cytotoxicity against human THP1 cells assessed as reduction in cell viability incubated for 72 hrs by CellTiter-Glo Luminescent cell viability assay; type: functional, cell-based; settings: THP-1, 72 h; summary of the method: as §2
U-87 MG = test: Cytotoxicity against human U87 cells assessed as reduction in cell viability incubated for 72 hrs by CellTiter-Glo Luminescent cell viability assay; type: functional, cell-based, U-87MG ATCC; summary of the method: as §2
U-937 [10] = test: Induction of apoptosis in human U937 cells assessed as early apoptotic cells at 10 uM incubated for 72 hrs by annexin V-FITC staining based flow cytometry (reference value: 3.4 %); type: functional
U-937 [11] = test: Induction of apoptosis in human U937 cells assessed as early apoptotic cells at 25 uM incubated for 72 hrs by annexin V-FITC staining based flow cytometry (reference value: 3.4 %); type: functional
[12] = Cell cycle arrest in human RH4 cells assessed as G0/G1 accumulation at 28 uM incubated for 72 hrs by propidium iodide staining based flow cytometry (reference value: 46.2 %); type: functional
U-937 [13] = test: Cell cycle arrest in human U937 cells assessed as subG1 accumulation at 10 uM incubated for 72 hrs by propidium iodide staining based flow cytometry (reference value: 4.9 %)

T1 sequence (Q15910 whole entry, looked up): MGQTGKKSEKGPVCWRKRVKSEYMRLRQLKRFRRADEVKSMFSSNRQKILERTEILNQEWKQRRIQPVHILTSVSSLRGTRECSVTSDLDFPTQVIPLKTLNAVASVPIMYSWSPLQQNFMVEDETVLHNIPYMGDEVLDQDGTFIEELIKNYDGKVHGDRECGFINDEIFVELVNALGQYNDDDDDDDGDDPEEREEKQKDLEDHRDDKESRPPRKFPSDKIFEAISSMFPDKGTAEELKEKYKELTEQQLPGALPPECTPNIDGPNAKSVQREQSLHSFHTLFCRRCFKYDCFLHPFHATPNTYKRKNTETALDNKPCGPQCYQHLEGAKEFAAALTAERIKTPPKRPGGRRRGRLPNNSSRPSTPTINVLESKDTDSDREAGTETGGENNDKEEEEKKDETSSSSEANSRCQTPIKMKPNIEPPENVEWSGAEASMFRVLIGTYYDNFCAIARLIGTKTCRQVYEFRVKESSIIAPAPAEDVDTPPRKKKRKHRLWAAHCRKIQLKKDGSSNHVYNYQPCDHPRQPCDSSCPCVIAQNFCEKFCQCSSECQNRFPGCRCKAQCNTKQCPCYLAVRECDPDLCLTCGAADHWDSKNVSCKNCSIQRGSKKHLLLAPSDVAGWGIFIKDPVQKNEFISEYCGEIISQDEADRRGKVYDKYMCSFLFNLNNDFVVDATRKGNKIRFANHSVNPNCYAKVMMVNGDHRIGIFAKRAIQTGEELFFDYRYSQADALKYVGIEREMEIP
Histone deacetylase 4, sequence (P56524 whole entry): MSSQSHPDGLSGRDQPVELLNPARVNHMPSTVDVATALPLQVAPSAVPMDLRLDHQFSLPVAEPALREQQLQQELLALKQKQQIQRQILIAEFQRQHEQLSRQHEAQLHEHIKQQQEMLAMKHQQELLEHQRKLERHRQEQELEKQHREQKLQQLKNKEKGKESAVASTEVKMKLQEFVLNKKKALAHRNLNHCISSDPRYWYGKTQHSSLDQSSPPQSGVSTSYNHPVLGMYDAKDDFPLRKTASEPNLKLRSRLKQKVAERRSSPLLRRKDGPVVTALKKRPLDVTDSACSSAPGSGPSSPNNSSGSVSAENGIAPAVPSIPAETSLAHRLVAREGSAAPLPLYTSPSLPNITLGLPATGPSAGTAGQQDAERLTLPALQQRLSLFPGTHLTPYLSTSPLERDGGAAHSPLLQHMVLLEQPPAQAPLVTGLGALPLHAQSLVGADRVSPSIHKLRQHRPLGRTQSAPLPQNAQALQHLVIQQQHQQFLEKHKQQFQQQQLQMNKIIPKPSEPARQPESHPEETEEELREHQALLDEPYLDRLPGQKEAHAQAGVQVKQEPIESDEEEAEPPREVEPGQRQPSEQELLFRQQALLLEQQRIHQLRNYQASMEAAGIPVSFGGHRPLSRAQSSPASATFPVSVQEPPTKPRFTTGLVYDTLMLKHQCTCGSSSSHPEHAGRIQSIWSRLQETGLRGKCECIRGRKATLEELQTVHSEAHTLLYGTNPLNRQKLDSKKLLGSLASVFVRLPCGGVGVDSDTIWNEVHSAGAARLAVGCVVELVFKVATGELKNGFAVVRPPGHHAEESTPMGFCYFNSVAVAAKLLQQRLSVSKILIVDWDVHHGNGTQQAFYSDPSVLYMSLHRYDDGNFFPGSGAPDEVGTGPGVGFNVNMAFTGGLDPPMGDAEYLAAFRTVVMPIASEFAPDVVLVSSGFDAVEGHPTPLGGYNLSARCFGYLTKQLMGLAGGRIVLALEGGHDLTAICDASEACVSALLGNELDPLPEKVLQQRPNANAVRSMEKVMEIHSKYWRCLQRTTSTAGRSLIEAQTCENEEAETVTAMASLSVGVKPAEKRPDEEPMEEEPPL
Histone deacetylase 2, sequence (Q92769 whole entry): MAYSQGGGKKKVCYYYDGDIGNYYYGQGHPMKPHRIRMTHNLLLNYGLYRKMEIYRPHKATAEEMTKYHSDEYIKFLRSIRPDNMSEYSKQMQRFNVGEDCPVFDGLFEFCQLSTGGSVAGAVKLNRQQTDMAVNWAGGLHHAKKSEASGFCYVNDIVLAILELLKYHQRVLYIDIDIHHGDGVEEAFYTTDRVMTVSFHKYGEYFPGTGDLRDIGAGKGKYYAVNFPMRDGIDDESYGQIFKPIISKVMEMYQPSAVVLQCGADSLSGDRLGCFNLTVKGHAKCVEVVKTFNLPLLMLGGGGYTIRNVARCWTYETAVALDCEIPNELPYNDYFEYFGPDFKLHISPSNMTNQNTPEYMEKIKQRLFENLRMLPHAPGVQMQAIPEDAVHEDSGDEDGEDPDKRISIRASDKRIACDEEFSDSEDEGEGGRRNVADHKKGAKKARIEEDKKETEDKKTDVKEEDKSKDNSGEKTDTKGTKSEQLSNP

Row | fold change (FC) [2] | fold change (FC) [3] | fold change (FC) [4] | fold change (FC) [5] | fold change (FC) [6] | IC50 (Histone deacetylase 2) | IC50 (Histone deacetylase 4) | SMILES | inhibition at 25 µM (U-937 [1]) | inhibition at 10 µM (U-937 [7]) | inhibition at 25 µM (U-937 [8]) | IC50 [9] | IC50 (THP-1) | IC50 (U-87 MG) | Activity (U-937 [10]) | Activity (U-937 [11]) | Activity [12] | Activity (U-937 [13])
1 | 2.1 | 0.9 | 0.7 | 0.3 | 1.3 |  |  | Cc1cc(C)c(CNC(=O)c2cc(C)n(-c3ccccc3)c2C)c(=O)[nH]1 | 90% |  |  |  |  |  |  |  |  | 
2 |  |  |  |  |  | 1.33 µM | 36.8 µM | Cc1cc(C)c(CNC(=O)c2cc(C)n(-c3cccc(NC(=O)CCCCCCC(=O)NO)c3)c2C)c(=O)[nH]1 |  | 60% | 90% | 13 µM | 12 µM | 20 µM | 4.2% | 23.3% | 44.9% | 8.2%
